Hits are enriched below; roughly 2.7% of the tested compounds scored in any of these assays.
PRMT1 inh: PRMT1 (human) inhibition, primary screen. Q99873. recombinant PRMT1, activity-based probe fluorescence polarization. inhibition, % at 2.79 µM. actives 1.3% (n = 370,000). AID 652257;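 active = inhibition above about 21% made by adding two undisclosed values, limit read from the data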
Target sequence (Q99873 whole entry, looked up): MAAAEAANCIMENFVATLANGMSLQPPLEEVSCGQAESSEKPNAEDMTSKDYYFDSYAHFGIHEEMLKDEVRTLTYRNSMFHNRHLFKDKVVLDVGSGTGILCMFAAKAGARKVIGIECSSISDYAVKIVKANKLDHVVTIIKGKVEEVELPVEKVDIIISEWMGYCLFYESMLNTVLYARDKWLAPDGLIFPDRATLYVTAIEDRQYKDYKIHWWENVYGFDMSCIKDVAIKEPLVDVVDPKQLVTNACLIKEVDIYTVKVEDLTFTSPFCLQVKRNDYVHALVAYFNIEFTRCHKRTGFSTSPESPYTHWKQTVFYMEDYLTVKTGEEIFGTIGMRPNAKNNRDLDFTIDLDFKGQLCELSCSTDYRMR
RBBP9 inhibitor: blocks human serine hydrolase RBBP9; recombinant RBBP9, FP-Rh probe fluorescence polarization; inhibition, % at 7.94 µM; actives 0.2% (n = 220,000); AID 1515;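 active = inhibition above the campaign mean of all tested compounds plus 3 SD, cut at about 14% in these data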;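 note: plate controls were DMSO wells with RBBP9 for no effect and wells lacking RBBP9 protein for full effect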
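Measured by: FP readout at 525/598 nm; material: recombinant human RBBP9; also added: Serine-hydrolase probe FP-Rh, 375 nM pre-mixing; medium: Tris buffer pH 8.0, NaCl, Pluronic; replication: one well per compound; doses: one concentration, 7.94 µM nominal, 0.794% DMSO; timing: preincubation 30 min plus labeling 45 min at 25 °C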
SIAE primary: inhibitors of human sialic acid acetylesterase SIAE. AID 1053197. actives 0.69% (n = 370,000). SIAE FP-Rh probe binding, fluorescence polarization. inhibition, % at 9.66 µM. Q9HAT2;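 active = inhibition above a cutoff: mean of compounds within the control limits plus 3 SD of those, cut at about 17% in these data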;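 note: 0% = plate median of compound wells and 100% = probe without SIAE protein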
GSTO1 inh: blocks human GSTO1 in RBBP9 counter-screen; actives 1.1% (n = 300,000); AID 1974; recombinant GSTO1, activity-based probe fluorescence polarization; inhibition, % at 5.96 µM;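 active = inhibition above the campaign mean inhibition plus 3 SD, cut at about 35% in these data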;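 note: 0% = GSTO1-1 with DMSO and 100% = wells lacking GSTO1-1 enzyme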
Target sequence (P78417 whole entry, looked up): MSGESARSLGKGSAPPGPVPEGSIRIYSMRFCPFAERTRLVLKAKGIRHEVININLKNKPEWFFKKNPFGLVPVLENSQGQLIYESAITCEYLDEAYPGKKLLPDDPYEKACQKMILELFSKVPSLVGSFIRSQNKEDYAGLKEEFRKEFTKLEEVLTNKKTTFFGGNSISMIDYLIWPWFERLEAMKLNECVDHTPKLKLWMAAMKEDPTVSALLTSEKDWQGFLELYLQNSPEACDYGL
PAD4 inh: inhibitors of human PAD4; Q9UM07; recombinant PAD4, RCA probe fluorescence polarization; inhibition, % at 6.36 µM; actives 0.41% (n = 330,000);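 active = percent inhibition above a cutoff equal to the mean of all tested compounds plus 3 SD, cut at about 15% in these data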;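 note: 0% = PAD4 with RCA probe and DMSO and 100% = probe without PAD4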
SIAE inh conf: human SIAE inhibition, confirmation | SIAE FP-Rh activity-based probe, fluorescence polarization | shares compounds with SIAE primary | actives 13% (n = 2,300) | AID 1117263 | inhibition, % at 9.66 µM;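 active = mean inhibition of the replicates above the hit cutoff set in the primary screen, cut at about 17% in these data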;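 note: 0% = SIAE with DMSO and probe and 100% = probe without SIAE; inhibitors lower polarization as more probe stays unbound to SIAE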
* marks the source's active call; other numbers are inactive results.

Screening CCOC(=O)N/N=C/c1ccc(N(CC)CC)cc1O returned PRMT1 inh -1, RBBP9 inhibitor 1, SIAE primary 18*, GSTO1 inh 14, PAD4 inh 0 and SIAE inh conf -2.
Screening Cc1nn(S(=O)(=O)c2ccc([N+](=O)[O-])cc2)c(C)c1Sc1ccccc1 returned PRMT1 inh -2, RBBP9 inhibitor -9, SIAE primary 3, GSTO1 inh -2 and PAD4 inh -1.
For CCOC(=O)C1CCCN(C(=O)c2ccc(OC)c([N+](=O)[O-])c2)C1 (stereo not drawn) the results were PRMT1 inh 4, RBBP9 inhibitor 0, SIAE primary 30*, GSTO1 inh -1, PAD4 inh 0 and SIAE inh conf -3.
`Cc1cc(C)nc(SCCS(=O)(=O)Cc2ccc(Cl)cc2)n1` gave PRMT1 inh 0, RBBP9 inhibitor 0, SIAE primary 20*, GSTO1 inh -2, PAD4 inh -1 and SIAE inh conf -3.
`CCOC(=O)N1CCN(CCC(=O)c2ccc(Cl)cc2)CC1` gave PRMT1 inh 1, RBBP9 inhibitor -10, SIAE primary -1, GSTO1 inh -2 and PAD4 inh -4.
Screening O=[N+]([O-])c1ccc(N/N=C/c2ccccc2O)cc1 returned PRMT1 inh 1, SIAE primary 40*, GSTO1 inh -14, PAD4 inh -3 and SIAE inh conf -3.
For CC(Sc1nnc(NC2CC2)s1)C(=O)Nc1ccc(S(N)(=O)=O)cc1 (stereo not drawn) the results were PRMT1 inh -4, SIAE primary -2 and PAD4 inh 2.
CC(C(=O)NCC(=O)Nc1ccc(F)c(F)c1F)N1CCN(Cc2ccc(C#N)cc2)CC1 (stereo not drawn) was read as PRMT1 inh 0, SIAE primary -1 and PAD4 inh 6.
Screening O=C(Nc1ccccc1)c1cccc(C(F)(F)F)c1 returned PRMT1 inh -1, RBBP9 inhibitor -8, SIAE primary 0, GSTO1 inh -4 and PAD4 inh 3.
`O=C(C[n+]1ccccc1)N/N=C/c1ccccc1[N+](=O)[O-]` gave PRMT1 inh -1, RBBP9 inhibitor -4, SIAE primary 0, GSTO1 inh -2 and PAD4 inh -1.
CC1(C)CC(=O)C2=C(C1)Nc1ccccc1NC2c1nc2ccccc2[nH]1 (stereo not drawn) was read as PRMT1 inh 0, RBBP9 inhibitor -2, SIAE primary 2, GSTO1 inh 11 and PAD4 inh 3.
NC(=S)N/N=C1\CCOc2ccc(Cl)cc21 was read as PRMT1 inh 5, RBBP9 inhibitor 4, SIAE primary 18*, GSTO1 inh 3, PAD4 inh -4 and SIAE inh conf -2.
Screening Cc1ccc(S(=O)(=O)Nc2c(C)[nH]c(=O)[nH]c2=O)cc1C returned PRMT1 inh 2, RBBP9 inhibitor 2, SIAE primary 2, GSTO1 inh -3 and PAD4 inh 2.
CC(C)N1CCC(C)(C(=O)Nc2ccc(-n3cccc3)cc2)C1 (stereo not drawn) was read as PRMT1 inh -1, SIAE primary 17* and SIAE inh conf -4.
Screening CC(=O)NCCCCCCNC(C)=O returned PRMT1 inh -3, RBBP9 inhibitor -6, SIAE primary -8, GSTO1 inh 2 and PAD4 inh -4.
Screening COc1ccccc1NC(=S)N/N=C1\CC(C)(C)Oc2ccc(O)cc21 returned PRMT1 inh 1, RBBP9 inhibitor 2, SIAE primary 34*, GSTO1 inh -5, PAD4 inh -1 and SIAE inh conf 12.
Screening O=C(/C=C/c1ccccc1)N1CCN(CC(O)COc2ccccc2)CC1 (stereo not drawn) returned PRMT1 inh 1, RBBP9 inhibitor -2, SIAE primary 19*, GSTO1 inh 2, PAD4 inh -5 and SIAE inh conf 0.
Screening Cc1ccccc1N1CCN(S(=O)(=O)N(C)C)CC1 returned PRMT1 inh -1, RBBP9 inhibitor -1, SIAE primary 21*, GSTO1 inh 2, PAD4 inh 0 and SIAE inh conf 3.
For CC(=O)NNc1cc(N2CCOCC2)nc(N2CCOCC2)n1 the results were PRMT1 inh -6, RBBP9 inhibitor 1, SIAE primary 25*, GSTO1 inh 4, PAD4 inh 3 and SIAE inh conf 0.
`COc1ccc(C)cc1Cn1nnc2ccccc21` gave PRMT1 inh -3, SIAE primary 1, GSTO1 inh 2 and PAD4 inh 1.
O=C(CSc1nnc(-c2ccco2)o1)c1ccccc1 was read as PRMT1 inh 19, RBBP9 inhibitor -2, SIAE primary -1, GSTO1 inh 18 and PAD4 inh -4.
For Cc1ccccc1C(=O)N[C@H](C(=O)N1CCC[C@H]1C(=O)NC1CCCC1)c1ccccc1 the results were PRMT1 inh -1 and SIAE primary 2.
Cc1ccc(NC(=O)c2ccc(NCC3CCCO3)c([N+](=O)[O-])c2)cc1Cl (stereo not drawn) was read as PRMT1 inh 0, RBBP9 inhibitor 1, SIAE primary 72*, GSTO1 inh -8, PAD4 inh 1 and SIAE inh conf 0.
CCOC(=O)Cn1nc(CC)c2ccccc2c1=O was read as PRMT1 inh 3, RBBP9 inhibitor -2, SIAE primary 2, GSTO1 inh 2 and PAD4 inh -1.
`CC(Oc1cc2oc(=O)c3c(c2cc1Cl)CCC3)C(=O)N1C[C@H]2C[C@@H](C1)c1cccc(=O)n1C2` (stereo partly drawn) gave PRMT1 inh 0, SIAE primary 18*, GSTO1 inh -7, PAD4 inh 0 and SIAE inh conf 0.
CC(=O)N1CCC2(CC1)C/C(=N\NC(=S)Nc1ccccc1C)c1cc(O)ccc1O2 was read as PRMT1 inh 2, RBBP9 inhibitor -6, SIAE primary 18*, GSTO1 inh -31, PAD4 inh 2 and SIAE inh conf 7.
Screening Cc1ccccc1NC(=O)COC(=O)C1(C)CC1(Cl)Cl (stereo not drawn) returned PRMT1 inh 0, RBBP9 inhibitor -6, SIAE primary 19*, GSTO1 inh -2, PAD4 inh -2 and SIAE inh conf 12.
Screening Cc1ccc(N(Cc2ccc(C(=O)NCC3CCCO3)cc2)S(C)(=O)=O)cc1C (stereo not drawn) returned PRMT1 inh -3, RBBP9 inhibitor -5, SIAE primary 20*, GSTO1 inh 5, PAD4 inh -1 and SIAE inh conf 2.
`CN(C)c1cccc(NC(=O)NC2(C)CCS(=O)(=O)C2)c1` (stereo not drawn) gave PRMT1 inh 0 and SIAE primary 4.
Screening CCn1c(CCNC(=O)c2ccc(Cl)cc2)n[nH]c1=S returned PRMT1 inh -1, RBBP9 inhibitor -5, SIAE primary 22*, GSTO1 inh 4, PAD4 inh -4 and SIAE inh conf -2.
Screening CCN(CC)S(=O)(=O)c1cccc(C(=O)N/N=C/c2cccc(O)c2O)c1 returned PRMT1 inh 10, RBBP9 inhibitor -2, SIAE primary 27*, GSTO1 inh 43*, PAD4 inh -12 and SIAE inh conf -7.
`C=CCCC(=O)Nc1nc(C)c(-c2csc(Nc3cccc(OC)c3)n2)s1` gave PRMT1 inh 3, RBBP9 inhibitor -6, SIAE primary -2, GSTO1 inh 0 and PAD4 inh -5.

Assay outcomes: PubChem BioAssay, The Scripps Research Institute Molecular Screening Center
